Compound activity as filed in PubChem BioAssay.
This is a sample that favours compounds with a hit; in the whole collection about 1.5% have one here.
PKA-R1A act: activators of PKA-R1A holoenzyme, primary screen, biochemical, fluorescence polarization, Cy5-IP20, bovine R1A, mouse PKAc; AID 504707, 2011; PKA-R1A dissociation; scaled: DMSO 0%, 113 µM cGMP 100%; activation, % at 11.4 µM; cAMP-dependent protein kinase type I-alpha regulatory subunit (Bos taurus) + …; hit rate 0.083% among 340,000;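 active = percent activation above the mean of all tested compounds plus 3 SD, cut at about 19% in these data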;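 also: higher means more PKAc released from R1A so a rise in polarization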
S100A4 MyoIIA: inhibitors of S100A4-myosin IIA peptide binding, primary screen, biochemical, fluorescence polarization, TAMRA-MyoIIA peptide; Protein S100-A4 (Homo sapiens), P26447; inhibition, % at 10.7 µM; hit rate 0.14% among 360,000; AID 652163, 2013;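 active = mean inhibition of at least 70% across replicates, with every replicate also reaching that level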
Target sequence (P26447 whole entry, looked up): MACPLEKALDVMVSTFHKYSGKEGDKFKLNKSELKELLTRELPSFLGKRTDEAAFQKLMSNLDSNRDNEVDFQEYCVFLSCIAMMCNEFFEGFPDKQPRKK
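System – human S100A4 monomer protein, biochemical binding assay · Buffer or medium – Calcium-containing HEPES buffer, pH 7.2 · Timing – 5 min between mix addition and reading · Also added – TAMRA-labelled myosin IIA heavy-chain peptide probe, 5 nM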
SIRT5 block: SIRT5 desuccinylase inhibitors, primary screen, biochemical, fluorescence imaging, single point, set 5; hit rate 1.1% among 330,000; inhibition, % at 15 µM; Purified SirT5, succinyl-peptide AMC, trypsin-coupled fluorescence; NAD-dependent protein deacylase sirtuin-5, mitochondrial (Homo sapiens), Q9NXA8; in the data active = inhibition above about 15%
Target sequence (Q9NXA8 whole entry, looked up): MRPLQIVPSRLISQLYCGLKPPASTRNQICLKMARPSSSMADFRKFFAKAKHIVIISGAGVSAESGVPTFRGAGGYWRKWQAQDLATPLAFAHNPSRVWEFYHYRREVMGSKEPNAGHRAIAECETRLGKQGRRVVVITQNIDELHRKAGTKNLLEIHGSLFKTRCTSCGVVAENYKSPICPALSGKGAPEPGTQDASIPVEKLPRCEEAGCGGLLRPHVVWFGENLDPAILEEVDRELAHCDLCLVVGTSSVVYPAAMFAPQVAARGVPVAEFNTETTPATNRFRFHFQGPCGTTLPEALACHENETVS
PKA-R2B act: activators of PKA-R2B holoenzyme, primary screen, biochemical, fluorescence polarization, Cy5-IP20, human. hit rate 0.079% among 340,000. activation, % at 11.4 µM. PKA-R2B holoenzyme dissociation; R2B truncated from residue 108, S112A mutant; 0% DMSO only, 100% 113 µM cGMP;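 active = activation above a cutoff set at the mean over all compounds plus 3 SD, cut at about 18% in these data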;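 also: higher means more holoenzyme dissociation and a rise in polarization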
CRFBP-R2 block: antagonists of CRF-BP/CRF-R2 complex, primary screen, cell-based, HEK293, calcium dye fluorescence, uHTS; AID 588475, 2011; inhibition, % at 11.8 µM; CRF-induced calcium fluorescence; hit rate 0.59% among 350,000;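 active = inhibition of the ligand-induced calcium signal above about 50% at the single tested concentration, limit read from the data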
* hit, by the source's call.

What do the screens show for `Nc1nc(-c2ccc(Cl)cc2)nc(-c2ccc(Cl)cc2)n1`?
PKA-R1A act: -5; S100A4 MyoIIA: -9; SIRT5 block: 29*; PKA-R2B act: -3; CRFBP-R2 block: 6

How did COc1ccc(CN2CCN(C(=O)c3cccs3)CC2)c(OC)c1OC do in these assays?
PKA-R1A act: -10; PKA-R2B act: -10; CRFBP-R2 block: 58*

Results for Cc1cccc(Nc2nc(N)nc(N)c2N=O)c1 ?
PKA-R1A act: 4; S100A4 MyoIIA: -16; SIRT5 block: -1; PKA-R2B act: 4; CRFBP-R2 block: -66

What do the screens show for `O=[N+]([O-])c1ccccc1C=NNC(=S)NN=Cc1ccccc1[N+](=O)[O-]`?
PKA-R1A act: 6; S100A4 MyoIIA: 3; PKA-R2B act: 2; CRFBP-R2 block: 57*

Results for CCCC#Cc1cnc2c(c1)C(=O)N([C@@H](C)CO)C[C@@H](C)[C@H](CN(C)C(=O)Nc1ccccc1OC)O2 ?
S100A4 MyoIIA: 10; SIRT5 block: 4

What do the screens show for `C[C@H](CO)N1C[C@H](C)[C@@H](CN(C)Cc2ccc(C(F)(F)F)cc2)Oc2ccc(NS(C)(=O)=O)cc2CC1=O`?
S100A4 MyoIIA: 1; SIRT5 block: 16*

How did CNC(=S)Nc1ccc2[nH]c(=O)[nH]c2c1 do in these assays?
PKA-R1A act: -5; S100A4 MyoIIA: -5; SIRT5 block: 21*; PKA-R2B act: -9; CRFBP-R2 block: -26

What do the screens show for `CO[C@H]1CN(C)C(=O)c2cc(NC(=O)C3CC3)ccc2OC[C@H](C)N(C(=O)Cc2ccccn2)C[C@@H]1C`?
S100A4 MyoIIA: 11; SIRT5 block: -1

What do the screens show for `C=CC[C@]1(C(=O)N2CCOCC2)COC(c2ccc(OCCCO)cc2)=N1`?
S100A4 MyoIIA: 11; SIRT5 block: 3

How did C#Cc1ccc([C@@H]2C=C(C(=O)Nc3ccccc3)O[C@H](OCC)[C@H]2CCCO)cc1 do in these assays?
PKA-R1A act: 6; S100A4 MyoIIA: 0; SIRT5 block: 6; PKA-R2B act: -15; CRFBP-R2 block: -1

How did CCC(=O)N(C)C[C@@H]1Oc2ncc(-c3ccc(F)cc3)cc2C(=O)N([C@@H](C)CO)C[C@@H]1C do in these assays?
S100A4 MyoIIA: 3; SIRT5 block: 24*

How did O=C(CNCc1ccccc1)NCCCN1CCCC1=O do in these assays?
PKA-R1A act: 1; S100A4 MyoIIA: -8; SIRT5 block: 17*; PKA-R2B act: -3; CRFBP-R2 block: 22

Results for CCc1ccccc1NC(=O)NC(C)c1ccc2c(c1)OCO2 (stereo not drawn) ?
PKA-R1A act: -7; S100A4 MyoIIA: -4; SIRT5 block: -7; PKA-R2B act: 5; CRFBP-R2 block: 61*

Results for O=C(Nc1nccs1)c1ccc(Cl)cc1[N+](=O)[O-] ?
PKA-R1A act: -4; S100A4 MyoIIA: 2; SIRT5 block: -3; PKA-R2B act: 5; CRFBP-R2 block: 8

Results for Cc1ccc(C)c(NC(=S)NCCCN2CCOCC2)c1 ?
PKA-R1A act: -11; S100A4 MyoIIA: -26; SIRT5 block: -5; PKA-R2B act: -8; CRFBP-R2 block: 126*

Results for Cc1ccnc(NCc2cccc3ccccc23)c1 ?
PKA-R1A act: 0; S100A4 MyoIIA: -2; SIRT5 block: 53*; PKA-R2B act: 4; CRFBP-R2 block: -9

What do the screens show for `CCC(=O)N[C@H]1CC[C@@H](CCNC(=O)Nc2ccc(C(F)(F)F)cc2)O[C@H]1CO`?
S100A4 MyoIIA: -2; SIRT5 block: -2

Results for COc1cccc(-c2ccc3n(c2=O)C[C@H]2[C@H](CO)[C@@H](C(=O)N4CCOCC4)N[C@@H]32)c1 ?
S100A4 MyoIIA: 85*; SIRT5 block: -15

What do the screens show for `O=C(C[C@H]1C[C@H]2c3cc(NC(=O)C4CCC4)ccc3O[C@H]2[C@@H](CO)O1)NCCN1CCCCC1`?
S100A4 MyoIIA: 20; SIRT5 block: 1
